From paper PMC9134258 (ACS Omega, 2022)

Legend:
[1] = target: recombinant ALK kinase domain (aa 1073–1410) (Homo sapiens, UniProt Q9UM73); experiment: ELISA-based in vitro kinase assay, recombinant ALK; format: biochemical; conditions: 300 μM ATP
Summary of the method: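 Purified recombinant ALK kinase domain (aa 1073–1410), wild type or L1196M, was incubated with test compound and Mg++-ATP, then loaded onto peptide substrate-coated wells. Reaction ran at 30 °C for 20 min. After washing, phosphopeptide was quantified with anti-phosphotyrosine antibody PY20. IC50 came from nonlinear regression of normalized data. Inhibition mode was assessed from dose–response curves at increasing ATP concentrations.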

[2] = tested on: Ba/F3-parental cells; experiment: Parental IL3-dependent Ba/F3 cell proliferation; format: cell-based; conditions: Mus musculus, BaF3, read-out: IC50 Ba/F3-parental
Summary of the method: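 Cell growth was read by [3H]-thymidine incorporation across a dose range of test compound. IC50 values come from nonlinear regression curve fitting of normalized data.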

[3] = tested on: Ba/F3 NPM/ALK cells; experiment: Ba/F3 NPM/ALK cell proliferation; format: cell-based; conditions: read-out: IC50 Ba/F3 NPM/ALK
Summary of the method: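 Ba/F3 cells stably expressing NPM/ALK variants were made by electroporation, selected with G418 (1 mg/mL), then selected again by IL3 withdrawal. Proliferation was measured by [3H]-thymidine incorporation across a dose range of test compound. IC50 was obtained by nonlinear regression of normalized data.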

Chain of recombinant ALK kinase domain (aa 1073–1410) (Q9UM73 1073-1410): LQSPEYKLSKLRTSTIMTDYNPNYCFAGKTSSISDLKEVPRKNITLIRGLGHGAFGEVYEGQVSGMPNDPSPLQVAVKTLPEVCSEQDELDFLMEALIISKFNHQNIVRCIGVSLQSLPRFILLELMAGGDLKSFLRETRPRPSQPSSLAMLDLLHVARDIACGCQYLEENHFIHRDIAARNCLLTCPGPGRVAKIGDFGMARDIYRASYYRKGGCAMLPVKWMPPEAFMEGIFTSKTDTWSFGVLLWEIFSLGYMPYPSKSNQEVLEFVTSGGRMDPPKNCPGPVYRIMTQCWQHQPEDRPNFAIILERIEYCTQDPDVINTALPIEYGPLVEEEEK

Question: `CCCC#Cc1ccc2c(n1)[nH]c1ccccc12` [Compound 34] was tested. Which “IC50 ALK” value ([1]; Table 2, 2,6-substituted compounds) did it give?
Answer: The value was “inactive”.

Question: With `Clc1cnc2[nH]c3ccc(-c4ccc(N5CCOCC5)cn4)cc3c2c1` [Compound 67] as the compound, how does the “IC50 ALK” value ([1]; Table 3, 3-chloro-6-substituted compounds) read?
Answer: The value was “inactive”.

Question: How did the IC50 [2] turn out when `COc1ccc(-c2ccc3[nH]c4ncc(C=Cc5ccccc5)cc4c3c2)cc1` [Compound 102] was run?
Answer: The IC50 was over 10 µM.

Question: What about the IC50 [3] of the same compound?
Answer: Its IC50 is 2800 nM.
